Results: ChEMBL document CHEMBL3351495, “Anti-inflammatory components of Chrysanthemum indicum flowers” (Bioorg Med Chem Lett, 2015)
Activity calls are given as the source filed them. No cut-off for these calls is given here.

How the values were obtained:
RAW264.7 [1] = experiment: Antiinflammatory activity in mouse RAW264.7 cells assessed as inhibition of LPS-stimulated TNFalpha production at 2 uM by ELISA; type: functional
Procedure, shortened: (§1)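 RAW 264.7 cells were stimulated with LPS, with or without each compound at 0.4, 2.0 and 10.0 μM, and secreted TNF-α was measured. Concentrations were kept below 50 μM, the level checked by MTT for viability. Values are mean ± SD from at least three independent experiments, each run in triplicate.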

RAW264.7 [2] = experiment: Antiinflammatory activity in mouse RAW264.7 cells assessed as inhibition of LPS-stimulated TNFalpha production at 10 uM by ELISA; type: functional; procedure, shortened: as §1
RAW264.7 [3] = experiment: Antiinflammatory activity in mouse RAW264.7 cells assessed as inhibition of LPS-stimulated nitric oxide production at 0.4 to 10 uM after 24 hrs by Griess assay; type: functional, cell-based
Procedure, shortened: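 NO made by LPS-stimulated RAW 264.7 cells was measured by Griess reaction. Each compound was screened at 0.4, 2.0 and 10.0 μM, all below the 50 μM level checked for viability by MTT. Results are mean ± SD from at least three independent experiments run in triplicate.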

RAW264.7 [4] = experiment: Cytotoxicity against mouse RAW264.7 cells at 50 uM by MTT assay; type: cell-based; settings: raw264.7, 50 µM
RAW264.7 [5] = experiment: Antiinflammatory activity in mouse RAW264.7 cells assessed as inhibition of LPS-stimulated TNFalpha production at 0.4 to 2 uM by ELISA; type: functional, cell-based; procedure, shortened: as §1
RAW264.7 [6] = experiment: Inhibition of iNOS protein expression in LPS-stimulated mouse RAW264.7 cells by Western blot analysis; type: functional, cell-based
Procedure, shortened: (§2)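 RAW 264.7 cells exposed to LPS (1 μg/ml) with or without test agent at 0.4, 2 and 10 μM. Celecoxib (1 μM) served as reference. COX-2 and iNOS protein detected by Western blot, with actin as loading control.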

RAW264.7 [7] = experiment: Inhibition of COX2 protein expression in LPS-stimulated mouse RAW264.7 cells by Western blot analysis; type: functional, cell-based; procedure, shortened: as §2
RAW264.7 [8] = experiment: Antiinflammatory activity in mouse RAW264.7 cells assessed as inhibition of LPS-stimulated nitric oxide production at 10 uM after 24 hrs by Griess assay; type: functional; settings: RAW264.7, 24 h
Procedure, shortened: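 Nitrite in the medium measured by Griess reaction and given as % inhibition of NO production. Celecoxib (1.0 μM) served as reference. Mean SD of at least three independent experiments, each in triplicate.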

For CC1=C(C/C=C\CCO[C@@H]2O[C@H](CO)[C@@H](O)[C@H](O)[C@H]2O)C(=O)CC1, the inhibition at 2 µM (RAW264.7 [1]) was 11.8%, the inhibition at 10 µM (RAW264.7 [2]) was 23% and the inhibition (RAW264.7 [3]) was “inactive”. For the same molecule, the Activity (RAW264.7 [4]) was “Non-toxic”.

With CC[C@H](C)C(=O)OC[C@@H]1O[C@@]2(C(=O)OC)C[C@@H](O)[C@@H](O)[C@@H]1O2 the inhibition at 2 µM (RAW264.7 [1]) was 14.4%, the inhibition at 10 µM (RAW264.7 [2]) was 22% and the inhibition (RAW264.7 [3]) was “inactive”. The Activity (RAW264.7 [4]) was “Non-toxic”.

In the case of O=c1cc(-c2ccc(O)c(O)c2)oc2cc(O[C@@H]3O[C@H](CO)[C@@H](O)[C@H](O)[C@H]3O)cc(O)c12 [GALUTEOLIN], the inhibition at 10 µM (RAW264.7 [2]) is reported as 13%, the inhibition (RAW264.7 [3]) is reported as “inactive” and the Activity (RAW264.7 [4]) is reported as “Non-toxic”. The inhibition (RAW264.7 [5]) was “inactive”.

With COc1cc(/C=C/CO)cc(OC)c1O[C@@H]1O[C@H](CO)[C@@H](O)[C@H](O)[C@H]1O [SYRINGIN] the inhibition at 10 µM (RAW264.7 [2]) was 13%, the inhibition (RAW264.7 [3]) was “inactive” and the Activity (RAW264.7 [4]) was “Non-toxic”. For the same molecule, the inhibition (RAW264.7 [5]) was “inactive”.

In the case of COC(=O)[C@]1(O)C[C@@H](O)[C@@H](OC(=O)/C=C/c2ccc(O)c(O)c2)[C@H](O)C1, the inhibition (RAW264.7 [3]) is reported as “inactive”, the Activity (RAW264.7 [4]) is reported as “Non-toxic” and the inhibition (RAW264.7 [5]) is reported as “inactive”.

With OC[C@H]1O[C@@H](OCCc2ccccc2)[C@H](O)[C@@H](O)[C@@H]1O the inhibition at 10 µM (RAW264.7 [2]) was 13%, the inhibition (RAW264.7 [3]) was “inactive” and the Activity (RAW264.7 [4]) was “Non-toxic”. For the same molecule, the inhibition (RAW264.7 [5]) was “inactive”.

In the case of COc1cc(-c2oc3cc(O)cc(O)c3c(=O)c2O[C@@H]2O[C@H](CO)[C@@H](O)[C@H](O)[C@H]2O)ccc1O, the inhibition (RAW264.7 [3]) is reported as “inactive” and the Activity (RAW264.7 [4]) is reported as “Non-toxic”.

O=c1c(O)c(-c2ccc(O)c(O)c2)oc2cc(O)cc(O)c12 [QUERCETIN] was tested, and the inhibition (RAW264.7 [6]) was “Dose-dependent effect”, the inhibition (RAW264.7 [7]) was “Dose-dependent effect” and the inhibition at 10 µM (RAW264.7 [2]) was 13%. For the same molecule, the inhibition at 10 µM (RAW264.7 [8]) was 46.1%, the Activity (RAW264.7 [4]) was “Non-toxic” and the inhibition (RAW264.7 [5]) was “inactive”.

In the case of OC[C@H]1O[C@@H](OCc2ccccc2)[C@H](O)[C@@H](O)[C@@H]1O, the inhibition (RAW264.7 [3]) is reported as “inactive”, the Activity (RAW264.7 [4]) is reported as “Non-toxic” and the inhibition (RAW264.7 [5]) is reported as “inactive”.

For O=c1c(O)c(-c2ccc(O)c(O)c2)oc2cc(O[C@@H]3O[C@H](CO)[C@@H](O)[C@H](O)[C@H]3O)cc(O)c12 [QUERCIMERITRIN], the inhibition (RAW264.7 [6]) was “Dose-dependent effect”, the inhibition (RAW264.7 [7]) was “Dose-dependent effect” and the inhibition at 10 µM (RAW264.7 [2]) was 13%. The inhibition at 10 µM (RAW264.7 [8]) was 36.5%, the Activity (RAW264.7 [4]) was “Non-toxic” and the inhibition (RAW264.7 [5]) was “inactive”.

In the case of COC(=O)[C@]1(O)C[C@@H](O)[C@@H](OC(=O)/C=C/c2ccc(O)c(O)c2)[C@H](OC(=O)/C=C/c2ccc(O)c(O)c2)C1, the inhibition at 10 µM (RAW264.7 [2]) is reported as 13%, the inhibition (RAW264.7 [3]) is reported as “inactive” and the Activity (RAW264.7 [4]) is reported as “Non-toxic”. For the same molecule, the inhibition (RAW264.7 [5]) was “inactive”.

COc1cc(-c2cc(=O)c3c(O)cc(O)cc3o2)cc(OC)c1O [TRICIN] was tested, and the inhibition (RAW264.7 [3]) was “inactive” and the Activity (RAW264.7 [4]) was “Non-toxic”.

O=C(/C=C/c1ccc(O)c(O)c1)O[C@@H]1C[C@](O)(C(=O)O)C[C@@H](O)[C@H]1O [CHLOROGENIC ACID] was tested, and the inhibition at 2 µM (RAW264.7 [1]) was 16.1%, the inhibition at 10 µM (RAW264.7 [2]) was 24.7% and the inhibition (RAW264.7 [3]) was “inactive”. For the same molecule, the Activity (RAW264.7 [4]) was “Non-toxic”.

For O=C(/C=C/c1ccc(O)c(O)c1)O[C@@H]1C[C@@](OC(=O)/C=C/c2ccc(O)c(O)c2)(C(=O)O)C[C@@H](O)[C@@H]1O [CYNARIN], the inhibition (RAW264.7 [3]) was “inactive”, the Activity (RAW264.7 [4]) was “Non-toxic” and the inhibition (RAW264.7 [5]) was “inactive”.

With COC(=O)[C@]1(O)C[C@@H](OC(=O)/C=C/c2ccc(O)c(O)c2)[C@@H](O)[C@H](OC(=O)/C=C/c2ccc(O)c(O)c2)C1 the inhibition (RAW264.7 [3]) was “inactive” and the Activity (RAW264.7 [4]) was “Non-toxic”.

COC(=O)[C@]1(O)C[C@@H](O)[C@@H](O)[C@H](OC(=O)/C=C/c2ccc(O)c(O)c2)C1 [CHLOROGENIC ACID METHYL ESTER] was tested, and the inhibition (RAW264.7 [3]) was “inactive”, the Activity (RAW264.7 [4]) was “Non-toxic” and the inhibition (RAW264.7 [5]) was “inactive”.

COc1cc(CCCO)cc(OC)c1O[C@@H]1O[C@H](CO)[C@@H](O)[C@H](O)[C@H]1O [DIHYDROSYRINGIN] was tested, and the inhibition at 10 µM (RAW264.7 [2]) was 13%, the inhibition (RAW264.7 [3]) was “inactive” and the Activity (RAW264.7 [4]) was “Non-toxic”. For the same molecule, the inhibition (RAW264.7 [5]) was “inactive”.

O=c1cc(-c2ccc(O)cc2)oc2cc(O[C@@H]3O[C@H](CO)[C@@H](O)[C@H](O)[C@H]3O)cc(O)c12 [APIGETRIN] was tested, and the inhibition (RAW264.7 [3]) was “inactive” and the Activity (RAW264.7 [4]) was “Non-toxic”.
